Consider 37 molecules from ChEMBL document CHEMBL1126061, “Cyclic RGD peptide analogues as antiplatelet antithrombotics” (J Med Chem, 1992).

In the test the target is Integrin alpha-IIb/beta-3 (Homo sapiens, UniProt P05106+P08514). The test is described as follows: The compound was tested for the inhibition of fibrinogen receptor. Format: protein-complex assay. A digest of the protocol:
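Solid-phase ELISA: human fibrinogen (10 µg/mL) coated, BSA-blocked; samples plus purified human platelet GPIIbIIIa (40 µg/mL) incubated 1 h at room temperature. Bound receptor detected with anti-GPIIbIIIa antibody AP3 (1 µg/mL, 1 h), then goat anti-mouse HRP (1 h); OPD/H2O2 at pH 5, stopped with H2SO4, absorbance 492-405 nm. IC50 from four-parameter fit; n ≥ 3.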

pIC50: −log10 of the molar value. *1 amine or outer side, *2 acyl side, *3 side chain or, on linkers, in order; H or OH if unused. Where a SMILES comes first, the peptide text is derived from it. Bridges are numbered along the chain shown (N, C = ends). [ ]: non-standard residue; d: D form. X2 = C[C@H](O)[C@H](C(=O)[*:2])N(c1cccc(CC[*:3])c1)[*:1]

Integrin alpha-IIb/beta-3, sequence (P05106 27-788 limits assumed): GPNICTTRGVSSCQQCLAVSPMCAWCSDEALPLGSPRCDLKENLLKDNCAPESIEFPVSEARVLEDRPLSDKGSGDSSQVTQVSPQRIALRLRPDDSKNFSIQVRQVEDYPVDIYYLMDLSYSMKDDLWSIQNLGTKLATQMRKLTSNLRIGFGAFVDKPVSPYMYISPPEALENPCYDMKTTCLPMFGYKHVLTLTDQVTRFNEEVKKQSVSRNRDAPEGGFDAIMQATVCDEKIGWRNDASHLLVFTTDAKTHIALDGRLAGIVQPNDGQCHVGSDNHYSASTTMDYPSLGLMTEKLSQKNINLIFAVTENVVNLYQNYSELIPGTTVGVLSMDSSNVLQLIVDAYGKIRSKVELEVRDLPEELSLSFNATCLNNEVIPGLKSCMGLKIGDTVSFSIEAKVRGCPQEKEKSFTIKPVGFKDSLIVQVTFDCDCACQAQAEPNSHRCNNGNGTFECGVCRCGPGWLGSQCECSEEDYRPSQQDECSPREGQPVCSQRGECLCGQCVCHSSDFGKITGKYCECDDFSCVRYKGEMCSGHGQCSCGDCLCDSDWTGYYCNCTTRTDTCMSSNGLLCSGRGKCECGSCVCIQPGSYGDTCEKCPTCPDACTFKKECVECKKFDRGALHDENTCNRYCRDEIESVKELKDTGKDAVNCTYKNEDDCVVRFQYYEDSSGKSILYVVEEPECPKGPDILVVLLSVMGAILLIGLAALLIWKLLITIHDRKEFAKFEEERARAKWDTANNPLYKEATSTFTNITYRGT
Integrin alpha-IIb/beta-3, sequence (P08514 32-887 limits assumed): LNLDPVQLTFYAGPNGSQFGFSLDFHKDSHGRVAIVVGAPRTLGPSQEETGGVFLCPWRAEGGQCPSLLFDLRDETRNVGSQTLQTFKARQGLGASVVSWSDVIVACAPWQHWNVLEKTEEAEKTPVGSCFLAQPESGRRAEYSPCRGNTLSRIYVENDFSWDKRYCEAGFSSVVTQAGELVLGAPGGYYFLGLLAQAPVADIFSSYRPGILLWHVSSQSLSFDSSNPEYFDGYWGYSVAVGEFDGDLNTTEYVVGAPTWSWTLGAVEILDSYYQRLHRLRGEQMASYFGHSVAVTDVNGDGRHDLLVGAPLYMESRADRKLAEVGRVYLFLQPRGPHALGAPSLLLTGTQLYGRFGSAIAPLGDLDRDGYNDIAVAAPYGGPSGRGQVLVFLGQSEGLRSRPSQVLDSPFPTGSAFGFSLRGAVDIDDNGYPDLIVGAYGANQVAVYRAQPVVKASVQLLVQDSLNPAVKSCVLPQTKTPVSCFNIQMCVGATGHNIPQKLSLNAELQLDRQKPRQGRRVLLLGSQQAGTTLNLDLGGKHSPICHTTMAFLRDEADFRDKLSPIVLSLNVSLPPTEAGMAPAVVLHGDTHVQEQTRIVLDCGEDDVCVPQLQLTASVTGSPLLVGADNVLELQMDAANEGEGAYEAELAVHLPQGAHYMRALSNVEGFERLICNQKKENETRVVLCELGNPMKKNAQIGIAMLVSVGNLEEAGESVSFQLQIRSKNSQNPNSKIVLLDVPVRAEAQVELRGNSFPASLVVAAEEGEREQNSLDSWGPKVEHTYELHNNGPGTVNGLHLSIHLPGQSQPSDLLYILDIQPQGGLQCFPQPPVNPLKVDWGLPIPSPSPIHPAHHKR
Integrin alpha-IIb/beta-3, sequence (P08514 891-1039 limits assumed): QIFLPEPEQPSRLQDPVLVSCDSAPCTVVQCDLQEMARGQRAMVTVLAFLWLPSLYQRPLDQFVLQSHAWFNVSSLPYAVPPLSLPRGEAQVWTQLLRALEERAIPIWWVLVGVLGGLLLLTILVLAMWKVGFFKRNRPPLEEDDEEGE

As a reminder, the pIC50 is the IC50 on a negative log10 scale, so that one unit is a factor of ten. The molecule `N=C(N)NCCC[C@@H]1NC(=O)CNC(=O)C(c2ccccc2)SC[C@@H](C(=O)O)NC(=O)[C@H](CC(=O)O)NC(=O)CNC1=O` (stereo in doubt; 18A) gave a pIC50 of 7.82.
In the case of `N=C(N)NCCC[C@@H]1NC(=O)CNC(=O)C(c2ccccc2C(F)(F)F)SC[C@@H](C(=O)O)NC(=O)[C@H](CC(=O)O)NC(=O)CNC1=O` (stereo in doubt; 20A), the pIC50 is 7.64.
To `N=C(N)NCCC[C@@H]1NC(=O)CNC(=O)C[S+]([O-])C[C@@H](C(=O)O)NC(=O)[C@H](CC(=O)O)NC(=O)CNC1=O` (stereo in doubt; 66B) belongs 7.60.
Molecule `NCCC[C@@H]1NC(=O)CSC[C@@H](C(=O)O)NC(=O)[C@H](CC(=O)O)NC(=O)CNC(=O)[C@H](CCCN=C(N)N)NC1=O` had a pIC50 of 8.25.
`N=C(N)NCCC[C@@H]1NC(=O)c2cccc(c2)CSC[C@@H](C(=O)O)NC(=O)[C@H](CC(=O)O)NC(=O)CNC1=O` had a negative-log IC50 (pIC50) of 7.72.
In the case of `CC(C)C[C@H](NC(=O)[C@H](CC(=O)O)NC(=O)CNC(=O)[C@@H](N)CCCN=C(N)N)C(=O)O` (H-RGDL-OH), the pIC50 is 6.98.
On to `N=C(N)NCCC[C@@H]1NC(=O)[C@H](CC(N)=O)NC(=O)C[S+]([O-])C[C@@H](C(=O)O)NC(=O)[C@H](CC(=O)O)NC(=O)CNC1=O` (stereo in doubt; 67B), for which the pIC50 was 8.28.
Regarding `CC(C)[C@H]1NC(=O)CSC[C@@H](C(=O)O)NC(=O)[C@H](CC(=O)O)NC(=O)CNC(=O)[C@H](CCCNC(=N)N)NC1=O`, the negative-log IC50 (pIC50) is 7.77.
Turning to `N=C(N)NCCC[C@@H]1NC(=O)[C@H]2CCCN2C(=O)CSC[C@@H](C(=O)O)NC(=O)[C@H](CC(=O)O)NC(=O)CNC1=O` ({CH2CO}-[dP]RGDC-OH; thioether N-5), the pIC50 was 7.94.
On to `N=C(N)NCCC[C@@H]1NC(=O)CNC(=O)C(c2cccc3ccccc23)SC[C@@H](C(=O)O)NC(=O)[C@H](CC(=O)O)NC(=O)CNC1=O` (stereo in doubt; 17B), for which the pIC50 is 8.85.
Under `N=C(N)NCCC[C@@H]1NC(=O)CNC(=O)CSC[C@@H](C(=O)O)NC(=O)[C@H](CC(=O)O)NC(=O)CNC1=O` ({CH2CO}-GRGDC-OH; thioether N-5) stands 8.38.
Consider `C[C@@H]1NC(=O)C[S+]([O-])C[C@@H](C(=O)O)NC(=O)[C@H](CC(=O)O)NC(=O)CNC(=O)[C@H](CCCN=C(N)N)NC1=O` (stereo in doubt; 68B), for which the pIC50 was 8.33.
In turn, `CC(C)C[C@H]1NC(=O)CSC[C@@H](C(=O)O)NC(=O)[C@H](CC(=O)O)NC(=O)CNC(=O)[C@H](CCCNC(=N)N)NC1=O` had a pIC50 of 7.42.
Consider `N=C(N)NCCC[C@@H]1NC(=O)[C@H](Cc2ccc(O)cc2)NC(=O)C[S+]([O-])C[C@@H](C(=O)O)NC(=O)[C@H](CC(=O)O)NC(=O)CNC1=O` (stereo in doubt; 70B), for which the negative-log IC50 (pIC50) was 8.32.
Consider `N=C(N)NCCC[C@@H]1NC(=O)CSC[C@@H](C(=O)O)NC(=O)[C@H](CC(=O)O)NC(=O)CNC1=O` ({CH2CO}-RGDC-OH; thioether N-4), for which the negative-log IC50 (pIC50) is 6.88.
For `N=C(N)NCCC[C@@H]1NC(=O)[C@@H](Cc2ccc(O)cc2)NC(=O)CS(=O)(=O)C[C@@H](C(=O)O)NC(=O)[C@H](CC(=O)O)NC(=O)CNC1=O`, the pIC50 is 8.68.
The molecule `C[C@@H](O)[C@@H]1NC(=O)CSC[C@@H](C(=O)O)NC(=O)[C@H](CC(=O)O)NC(=O)CNC(=O)[C@H](CCCN=C(N)N)NC1=O` gave a negative logarithm of the IC50 (pIC50) of 8.89.
Under `N=C(N)NCCC[C@@H]1NC(=O)[C@H](CCC(=O)O)NC(=O)CSC[C@@H](C(=O)O)NC(=O)[C@H](CC(=O)O)NC(=O)CNC1=O` stands 7.82; under `N=C(N)NCCC[C@@H]1NC(=O)CNC(=O)C(c2ccc3ccccc3c2)SC[C@@H](C(=O)O)NC(=O)[C@H](CC(=O)O)NC(=O)CNC1=O` (stereo in doubt; 21A), 7.94.
With `N=C(N)NCCC[C@@H]1NC(=O)CNC(=O)C(c2ccc(-c3ccccc3)cc2)SC[C@@H](C(=O)O)NC(=O)[C@H](CC(=O)O)NC(=O)CNC1=O` (stereo in doubt; 19B), the pIC50 is 8.46.
For the molecule `N=C(N)NCCC[C@@H]1NC(=O)[C@H](Cc2ccc(O)cc2)NC(=O)CSC[C@@H](C(=O)O)NC(=O)[C@H](CC(=O)O)NC(=O)CNC1=O` ({CH2CO}-YRGDC-OH; thioether N-5), the pIC50 was 8.82.
Take `NCC(=O)N[C@@H](CCCN=C(N)N)C(=O)NCC(=O)N[C@@H](CC(=O)O)C(=O)N[C@@H](Cc1ccc(O)cc1)C(=O)O` (H-GRGDY-OH): the pIC50 is 6.62.
Under `C[C@H](O)[C@H]1Nc2cccc(c2)CCSC[C@@H](C(=O)O)NC(=O)[C@H](CC(=O)O)NC(=O)CNC(=O)[C@H](CCCN=C(N)N)NC1=O` (H-[X2]RGDC-OH; thioether 1-5) stands 8.15; under `N=C(N)NCCC[C@@H]1NC(=O)CNC(=O)[C@@H](Cc2ccccc2)SC[C@@H](C(=O)O)NC(=O)[C@H](CC(=O)O)NC(=O)CNC1=O`, 7.54; under `NC(=O)CC[C@H]1NC(=O)CSC[C@@H](C(=O)O)NC(=O)[C@H](CC(=O)O)NC(=O)CNC(=O)[C@H](CCCN=C(N)N)NC1=O`, 6.96.
To `C[C@@H](O)[C@@H]1NC(=O)C[S+]([O-])C[C@@H](C(=O)O)NC(=O)[C@H](CC(=O)O)NC(=O)CNC(=O)[C@H](CCCN=C(N)N)NC1=O` (stereo in doubt; 71B) belongs 8.00; to `N=C(N)NCCC[C@@H]1NC(=O)CNC(=O)CS(=O)(=O)C[C@@H](C(=O)O)NC(=O)[C@H](CC(=O)O)NC(=O)CNC1=O`, 7.74.
`N=C(N)NCCC[C@@H]1NC(=O)[C@H](Cc2ccc(O)cc2)NC(=O)CSC[C@@H](C(N)=O)NC(=O)[C@H](CC(=O)O)NC(=O)CNC1=O` ({CH2CO}-YRGDC-NH2; thioether N-5) gave a pIC50 of 8.60.
`N=C(N)NCCC[C@@H]1NC(=O)[C@@H](Cc2c[nH]c3ccccc23)NC(=O)CSC[C@@H](C(=O)O)NC(=O)[C@H](CC(=O)O)NC(=O)CNC1=O` gave a pIC50 of 7.54.
The molecule `CC(=O)NCC(=O)N[C@@H](CCCNC(=N)N)C(=O)NCC(=O)N[C@@H](CC(=O)O)C(=O)N[C@H](C(N)=O)C(C)C` (Ac-GRGDV-NH2) gave a negative logarithm of the IC50 (pIC50) of 6.36.
To `CC(=O)NCC(=O)N[C@@H](CCCNC(=N)N)C(=O)NCC(=O)N[C@@H](CC(=O)O)C(=O)N[C@H](C(=O)O)C(C)C` (Ac-GRGDV-OH) belongs 7.92.
`N=C(N)NCCC[C@@H]1NC(=O)[C@@H](CO)NC(=O)CSC[C@@H](C(=O)O)NC(=O)[C@H](CC(=O)O)NC(=O)CNC1=O` had a negative logarithm of the IC50 (pIC50) of 7.66.
`C[C@@H](O)[C@@H]1NC(=O)C[S+]([O-])C[C@@H](C(=O)O)NC(=O)[C@H](CC(=O)O)NC(=O)CNC(=O)[C@H](CCCN=C(N)N)NC1=O` (stereo in doubt; 71A) gave a pIC50 of 8.74.
On to `N=C(N)NCCC[C@@H]1NC(=O)CNC(=O)C(c2ccc(C(F)(F)F)cc2)SC[C@@H](C(=O)O)NC(=O)[C@H](CC(=O)O)NC(=O)CNC1=O` (stereo in doubt; 22A), for which the pIC50 was 6.74.
Under `N=C(N)NCCC[C@@H]1NC(=O)CNC(=O)C[S+]([O-])C[C@@H](C(=O)O)NC(=O)[C@H](CC(=O)O)NC(=O)CNC1=O` (stereo in doubt; 66A) stands 8.85; under `NCC(=O)N[C@@H](CCCN=C(N)N)C(=O)NCC(=O)N[C@@H](CC(=O)O)C(=O)N[C@@H](CC(=O)O)C(=O)O` (H-GRGDD-OH), 6.64.
As to `N=C(N)NCCC[C@@H]1NC(=O)[C@H](Cc2ccc(O)cc2)NC(=O)C[S+]([O-])C[C@@H](C(=O)O)NC(=O)[C@H](CC(=O)O)NC(=O)CNC1=O` (stereo in doubt; 70A), the pIC50 was 8.82.
